The nature of series [1]: AlamarBlue cytotoxicity assay in IMR-90 fibroblasts. Format: cell-based, human. To be noted: human, IMR-90 lung fibroblast cells. The method, boiled down: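 IMR-90 lung fibroblasts cultured 2 weeks in EMEM + 10% FBS, split 2–4 days before use, trypsin-EDTA detached and resuspended in culture medium. Added to test compound (2.2x in Low/Low buffer). 8 half-log concentrations, 100 μM to 32 nM final, in duplicate. AlamarBlue added, 37 °C, fluorescence 560/590 nm read every 30 min over 7 h. IC50 from concentration-response fit.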
On the technique in general: Resazurin is reduced to fluorescent resorufin, in cell work by metabolically active cells.

Series [2] has as its target CatSper (Homo sapiens, UniProt Q7RTX7+Q86XQ3+Q8NEC5+Q96P56). The conditions noted are these: reported previously; cited from earlier work.
A short description of series [3]: AlamarBlue cytotoxicity assay in human sperm. To be noted: human, human sperm. It is filed as cell-based. Summed up: (§1)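 Sperm isolated by centrifugation: liquefied at 37 °C, HTF-washed twice, 800×g, resuspended in Low/Low (low pH/low K+) buffer. Mixed with test compound (2.2x in Low/Low). 8 half-log concentrations, 100 μM to 32 nM final, in duplicate. AlamarBlue at 37 °C, 560/590 nm fluorescence every 15 min over 3 h. IC50 from concentration-response fit.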

For series [4], the system named is human sperm. Nature of the series: AlamarBlue cytotoxicity assay in human sperm. It is filed as cell-based. The conditions noted are these: human sperm and IMR‐90 fibroblasts. The method, boiled down:
as §1

The source of these data is paper PMC9378630 (Chemmedchem, 2022).

As a reminder, the IC50 is the point on the concentration scale where inhibition reaches its midpoint. The low end stands for greater potency in that assay, the high end for weaker potency in that assay. In turn, `COCC(=O)O[C@]1(CCN(C)CCCc2nc3ccccc3[nH]2)CCc2cc(F)ccc2[C@@H]1C(C)C` [Mibefradil, reference compound] yielded a 50% inhibitory concentration (IC50) at 7 h in series [1] of 22 ± 1 µM. The “Reversibility of CatSper block” value in series [2] is “irreversible loss of channel function”. The compound also yielded an IC50 at 3 h in series [3] of 25 ± 2 µM. Further, the “Separation between potencies for blocking calcium influx and cytotoxicity” value in series [4] is listed as “low separation”.
